Reference: ChEMBL document CHEMBL4382197, “Discovery of QCA570 as an Exceptionally Potent and Efficacious Proteolysis Targeting Chimera (PROTAC) Degrader of the Bromodomain and Extra-Terminal (BET) Proteins Capable of Inducing Complete and Durable Tumor Regression” (J Med Chem, 2018)
Active and inactive are the calls of the source. The calls are words filed in the database; no cut-off is given here.

Tests used:
[1] = target: T1, Protein cereblon/Eukaryotic peptide chain release factor GTP-binding subunit ERF3A/Cullin-4A (Homo sapiens) (UniProt Q96SW2+Q13619+P15170); assay: Induction of Cereblon/Cullin 4A-mediated-GSPT1 degradation in human RS4:11 cells at 0.01 to 10 nM after 3 hrs by Western blot analysis; format: cell-based
[2] = target: T2, Protein cereblon/Bromodomain-containing protein 4/Cullin-4A (Homo sapiens) (UniProt O60885+Q96SW2+Q13619); assay: Protac activity at cereblon/cullin 4A/BRD4 in human RS4:11 cells assessed as BRD4 degradation at 10 pM after 3 hrs by Western blot analysis; format: cell-based
[3] = target: T3, Protein cereblon/Bromodomain-containing protein 2/Cullin-4A (Homo sapiens) (UniProt P25440+Q96SW2+Q13619); assay: Protac activity at cereblon/cullin 4A/BRD2 in human RS4:11 cells assessed as BRD2 degradation at 30 to 100 pM after 3 hrs by Western blot analysis; format: cell-based
[4] = target: T3, Protein cereblon/Bromodomain-containing protein 2/Cullin-4A (Homo sapiens); assay: Protac activity at cereblon/cullin 4A/BRD2 in human MV4-11 cells assessed as BRD2 degradation at 30 to 100 pM after 3 hrs by Western blot analysis; format: cell-based
[5] = target: T4, Protein cereblon/Bromodomain-containing protein 3/Cullin-4A (Homo sapiens) (UniProt Q15059+Q96SW2+Q13619); assay: Protac activity at cereblon/cullin 4A/BRD3 in human RS4:11 cells assessed as BRD3 degradation at 0.5 nM after 3 hrs in presence of lenalidomide by Western blot analysis; format: cell-based
Outline: (§1)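 RS4;11 cells were pre-treated for 2 h with DMSO, lenalidomide (10 μM), MLN4924 (1 μM) or MG-132 (20 μM). The degrader was then added at 0.5 nM for 3 h. Lysates were immunoblotted for BRD2, BRD3 and BRD4, with GAPDH as loading control.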

[6] = target: T2, Protein cereblon/Bromodomain-containing protein 4/Cullin-4A (Homo sapiens); assay: Protac activity at cereblon/cullin 4A/BRD4 in human RS4:11 cells assessed as BRD4 degradation at 0.5 nM after 3 hrs in presence of lenalidomide by Western blot analysis; format: cell-based; outline: as §1
[7] = target: T3, Protein cereblon/Bromodomain-containing protein 2/Cullin-4A (Homo sapiens); assay: Protac activity at cereblon/cullin 4A/BRD2 in human RS4:11 cells assessed as BRD2 degradation at 0.5 nM after 3 hrs in presence of proteasome inhibitor MG132 by Western blot analysis; format: cell-based; outline: as §1
[8] = target: T4, Protein cereblon/Bromodomain-containing protein 3/Cullin-4A (Homo sapiens); assay: Protac activity at cereblon/cullin 4A/BRD3 in human RS4:11 cells assessed as BRD3 degradation at 0.5 nM after 3 hrs in presence of proteasome inhibitor MG132 by Western blot analysis; format: cell-based; outline: as §1
[9] = target: T1, Protein cereblon/Eukaryotic peptide chain release factor GTP-binding subunit ERF3A/Cullin-4A (Homo sapiens); assay: Induction of Cereblon/Cullin 4A-mediated-GSPT1 degradation in human MV4-11 cells at 0.01 to 10 nM after 3 hrs by Western blot analysis; format: cell-based
MOLM-13 [10] = assay: Induction of apoptosis in human MOLM13 cells at 1 nM after 24 hrs by Annexin V/propidium iodine-double staining-based flow cytometry relative to control; format: functional
Outline: (§2)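 Leukemia cells were treated for 24 h or 48 h at the indicated concentrations. They were then collected, washed in cold PBS and stained with Annexin V and propidium iodide. Apoptotic fraction was measured by flow cytometry.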

MOLM-13 [11] = assay: Induction of apoptosis in human MOLM13 cells after 24 hrs by Annexin V/propidium iodine-double staining-based flow cytometry; format: functional, cell-based; outline: as §2
RS4-11 [12] = assay: Induction of apoptosis in human RS4:11 cells after 24 to 48 hrs by Annexin V/propidium iodine-double staining-based flow cytometry; format: functional, cell-based; outline: as §2
RS4-11 [13] = assay: Induction of apoptosis in human RS4:11 cells at 0.3 to 10 nM after 24 hrs by Annexin V/propidium iodine-double staining-based flow cytometry relative to control; format: functional; outline: as §2
RS4-11 [14] = assay: Induction of apoptosis in human RS4:11 cells at 0.1 nM after 48 hrs by Annexin V/propidium iodine-double staining-based flow cytometry relative to control; format: functional; outline: as §2
Mus musculus = assay: In vivo Protac activity at cereblon/cullin/BRD4 in tumor of human RS4:11 cells xenografted in SCID mouse assessed as reduction in BRD4 protein expression at 1 to 5 mg/kg, iv administered as single dose and measured at 24 hrs post dose by Western blot analysis; format: functional, organism-based
Outline: (§3)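 SCID mice bearing subcutaneous RS4;11 tumors were given a single intravenous dose of 1 or 5 mg/kg. Tumors were harvested at 1, 6 and 24 h, two mice per time point. Tissue was ground in liquid nitrogen and lysed in CST buffer with protease inhibitors. 20 µg lysate per lane was probed for BRD2, BRD3, BRD4, c-Myc and cleaved PARP, with GAPDH as loading control.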

[15] = Drug uptake in plasma of SCID mouse xenografted with human RS4:11 cells at 5 mg/kg, iv measured at 6 hrs by LC-MS/MS analysis; format: ADME, organism-based; conditions: in vivo, BLD = below limit of detection
Outline: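 Female SCID mice with RS4;11 tumors received a single 5 mg/kg intravenous dose in 20% PCP/80% PBS. Plasma (heparin) and tissues were taken at 1, 3 and 6 h, one mouse per time point in duplicate. Plasma was precipitated with acetonitrile containing internal standard. Tissues were homogenized 5:1 in 20% acetonitrile. Quantified by LC-MS/MS against spiked plasma standards (2–2000 ng/mL); values in ng/ml or ng/g.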

RS4-11 [16] = assay: Antitumor activity against human RS4:11 cells xenografted in SCID mouse assessed tumor regression at 1 to 5 mg/kg, iv administered 3 times per week for 3 weeks; format: functional, organism-based
Outline: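 RS4;11 xenografts: 5×10^6 cells in 50% Matrigel injected subcutaneously on the dorsal side of SCID mice, one tumor per mouse. Randomized to treatment or vehicle at ~100 mm3. Intravenous dosing on several schedules, including 3 times per week for 3 weeks and weekly. Volume = L × W2/2; body weight tracked.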

MV4-11 [17] = assay: Antitumor activity against human MV4-11 cells xenografted in SCID mouse assessed tumor regression at 1 mg/kg, iv administered 3 times per week for 2 weeks; format: functional, organism-based
Outline: (§4)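 MV4;11 xenografts: 5×10^6 cells in 50% Matrigel injected subcutaneously on the dorsal side of SCID mice, one tumor per mouse. Mice randomized at ~100 mm3. Dosed intravenously three times a week for two weeks. Tumor volume = L × W2/2; body weight monitored.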

MV4-11 [18] = assay: Antitumor activity against human MV4-11 cells xenografted in SCID mouse assessed tumor regression at 5 mg/kg, iv administered 3 times per week for 2 weeks; format: functional, organism-based; outline: as §4
[19] = Toxicity in SCID mouse xenografted with human RS4:11 cells assessed weight loss at 1 to 5 mg/kg, iv administered 3 times per week for 3 weeks; format: organism-based; conditions: in vivo, 504 h
Outline: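 SCID mice received a subcutaneous dorsal implant of 5×10^6 RS4;11 cells in 50% Matrigel, one tumor per mouse. Mice were randomized at ~100 mm3 into treatment or vehicle groups. Doses were 1, 2.5 or 5 mg/kg three times weekly for 3 weeks, with body weight and signs of toxicity monitored.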

MV4-11 [20] = assay: Induction of apoptosis in human MV4-11 cells at 1 nM after 24 hrs by Annexin V/propidium iodine-double staining-based flow cytometry relative to control; format: functional; outline: as §2
RS4-11 [21] = assay: Antitumor activity against human RS4:11 cells xenografted in SCID mouse assessed as induction of apoptosis by measuring PARP cleavage at 1 to 5 mg/kg, iv administered as single dose and measured at 1 to 24 hrs post dose by Western blot analysis; format: functional, organism-based; outline: as §3

T3 sequence (P25440 whole entry, looked up): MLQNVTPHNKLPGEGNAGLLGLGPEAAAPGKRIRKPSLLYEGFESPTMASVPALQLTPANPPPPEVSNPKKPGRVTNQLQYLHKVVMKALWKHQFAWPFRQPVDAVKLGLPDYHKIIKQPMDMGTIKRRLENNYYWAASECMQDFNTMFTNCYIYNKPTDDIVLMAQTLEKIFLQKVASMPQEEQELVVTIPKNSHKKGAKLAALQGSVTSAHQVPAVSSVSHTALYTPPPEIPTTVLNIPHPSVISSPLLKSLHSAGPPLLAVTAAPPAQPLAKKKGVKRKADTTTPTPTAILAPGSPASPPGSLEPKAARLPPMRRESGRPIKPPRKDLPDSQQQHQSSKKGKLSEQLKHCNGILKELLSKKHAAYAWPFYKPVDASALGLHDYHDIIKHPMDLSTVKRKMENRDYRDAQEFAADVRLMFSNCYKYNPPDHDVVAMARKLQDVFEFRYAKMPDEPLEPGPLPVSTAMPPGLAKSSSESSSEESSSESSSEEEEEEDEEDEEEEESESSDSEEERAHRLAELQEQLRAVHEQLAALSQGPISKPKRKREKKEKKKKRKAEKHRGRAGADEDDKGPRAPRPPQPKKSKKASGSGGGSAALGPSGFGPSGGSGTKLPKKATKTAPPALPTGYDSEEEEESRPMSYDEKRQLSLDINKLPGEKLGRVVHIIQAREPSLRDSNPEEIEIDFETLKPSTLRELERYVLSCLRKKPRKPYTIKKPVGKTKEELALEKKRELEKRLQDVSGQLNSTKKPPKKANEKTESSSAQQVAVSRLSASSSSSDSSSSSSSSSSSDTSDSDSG
T3 sequence (Q13619 whole entry, looked up): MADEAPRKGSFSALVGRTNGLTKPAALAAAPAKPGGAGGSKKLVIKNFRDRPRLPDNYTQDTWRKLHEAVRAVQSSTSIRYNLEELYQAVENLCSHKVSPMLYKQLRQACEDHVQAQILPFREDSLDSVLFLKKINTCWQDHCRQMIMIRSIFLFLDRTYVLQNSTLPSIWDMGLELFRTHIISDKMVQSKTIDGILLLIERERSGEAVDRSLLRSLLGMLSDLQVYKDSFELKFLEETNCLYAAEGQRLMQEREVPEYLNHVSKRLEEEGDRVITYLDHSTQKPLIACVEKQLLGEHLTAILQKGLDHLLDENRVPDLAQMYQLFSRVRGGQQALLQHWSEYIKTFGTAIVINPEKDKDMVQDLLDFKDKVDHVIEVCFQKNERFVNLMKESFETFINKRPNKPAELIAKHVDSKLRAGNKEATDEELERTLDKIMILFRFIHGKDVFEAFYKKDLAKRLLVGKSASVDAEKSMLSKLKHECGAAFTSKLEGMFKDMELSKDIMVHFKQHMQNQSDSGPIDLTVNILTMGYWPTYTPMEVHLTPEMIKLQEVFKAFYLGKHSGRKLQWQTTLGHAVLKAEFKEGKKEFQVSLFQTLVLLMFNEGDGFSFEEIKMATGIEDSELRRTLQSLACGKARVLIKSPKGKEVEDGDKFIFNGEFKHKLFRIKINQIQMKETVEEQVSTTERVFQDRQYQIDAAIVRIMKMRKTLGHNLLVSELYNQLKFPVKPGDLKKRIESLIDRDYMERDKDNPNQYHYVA
T3 sequence (Q96SW2 whole entry, looked up): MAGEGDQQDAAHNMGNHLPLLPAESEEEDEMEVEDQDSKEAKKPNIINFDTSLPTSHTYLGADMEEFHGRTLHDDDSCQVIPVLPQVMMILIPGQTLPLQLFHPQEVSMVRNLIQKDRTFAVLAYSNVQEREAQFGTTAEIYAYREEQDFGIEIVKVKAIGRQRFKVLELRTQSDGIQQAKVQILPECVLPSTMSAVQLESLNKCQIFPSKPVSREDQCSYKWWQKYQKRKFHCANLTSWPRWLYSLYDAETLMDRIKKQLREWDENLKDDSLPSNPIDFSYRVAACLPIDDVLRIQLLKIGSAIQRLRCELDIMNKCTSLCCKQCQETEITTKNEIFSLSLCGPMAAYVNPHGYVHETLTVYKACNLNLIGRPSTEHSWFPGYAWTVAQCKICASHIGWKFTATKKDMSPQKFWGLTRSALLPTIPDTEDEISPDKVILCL
T1 sequence (P15170 whole entry, looked up): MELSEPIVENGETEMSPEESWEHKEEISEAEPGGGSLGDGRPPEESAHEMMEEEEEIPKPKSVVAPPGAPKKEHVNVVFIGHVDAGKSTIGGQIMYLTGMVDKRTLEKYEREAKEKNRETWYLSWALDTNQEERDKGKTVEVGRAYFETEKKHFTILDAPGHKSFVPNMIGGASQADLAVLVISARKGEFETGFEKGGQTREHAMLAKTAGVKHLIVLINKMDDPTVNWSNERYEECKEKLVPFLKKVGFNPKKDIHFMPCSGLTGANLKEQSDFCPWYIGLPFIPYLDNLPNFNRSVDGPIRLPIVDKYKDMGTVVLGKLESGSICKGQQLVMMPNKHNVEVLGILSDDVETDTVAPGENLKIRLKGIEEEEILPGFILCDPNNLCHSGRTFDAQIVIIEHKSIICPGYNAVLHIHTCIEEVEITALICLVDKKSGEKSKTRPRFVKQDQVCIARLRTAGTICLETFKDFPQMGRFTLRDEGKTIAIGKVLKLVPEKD
T1 sequence (Q13619 whole entry, looked up): as the sequence (Q13619 whole entry, looked up) above
T1 sequence (Q96SW2 whole entry, looked up): as the sequence (Q96SW2 whole entry, looked up) above
T4 sequence (Q13619 whole entry, looked up): as the sequence (Q13619 whole entry, looked up) above
T4 sequence (Q15059 whole entry, looked up): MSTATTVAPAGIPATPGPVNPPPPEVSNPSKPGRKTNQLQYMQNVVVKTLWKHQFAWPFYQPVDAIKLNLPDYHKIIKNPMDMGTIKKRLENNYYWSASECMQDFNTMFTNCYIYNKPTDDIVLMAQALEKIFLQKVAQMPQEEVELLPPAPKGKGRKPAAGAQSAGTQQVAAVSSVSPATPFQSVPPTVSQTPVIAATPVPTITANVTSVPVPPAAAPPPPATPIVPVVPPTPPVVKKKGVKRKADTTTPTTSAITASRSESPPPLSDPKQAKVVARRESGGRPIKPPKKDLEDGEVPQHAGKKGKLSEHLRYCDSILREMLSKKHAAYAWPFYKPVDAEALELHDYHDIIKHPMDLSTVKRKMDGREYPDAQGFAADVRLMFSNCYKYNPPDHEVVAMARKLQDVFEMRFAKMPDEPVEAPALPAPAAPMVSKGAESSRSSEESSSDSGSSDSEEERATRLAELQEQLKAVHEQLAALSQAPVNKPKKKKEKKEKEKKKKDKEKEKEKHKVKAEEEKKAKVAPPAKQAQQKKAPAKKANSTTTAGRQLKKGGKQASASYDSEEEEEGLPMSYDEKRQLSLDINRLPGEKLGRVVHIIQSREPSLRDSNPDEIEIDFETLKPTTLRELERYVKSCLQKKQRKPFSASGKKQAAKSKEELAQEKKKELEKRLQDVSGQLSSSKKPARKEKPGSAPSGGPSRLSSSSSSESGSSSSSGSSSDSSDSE
T4 sequence (Q96SW2 whole entry, looked up): as the sequence (Q96SW2 whole entry, looked up) above

- Activity [1]: inactive
- Activity [2]: Active
- Activity [3]: Active
- Activity [4]: Active
- Activity [5]: inactive
- Activity [6]: inactive
- Activity [7]: inactive
- Activity [8]: inactive
- Activity [9]: inactive
- Cp [15]: Bld
SMILES: Cc1nnc2n1Cc1sc(C#Cc3cnn(CCCC#Cc4cccc5c4CN(C4CCC(=O)NC4=O)C5=O)c3)c(Cc3ccccc3)c1OC2 (configuration not stated)
- Activity (MOLM-13 [10]): >60%
- Activity (MOLM-13 [11]): Dose-dependent effect
- Activity (RS4-11 [12]): Dose-dependent effect
- Activity (RS4-11 [13]): 15 - 30%
- Activity (RS4-11 [14]): >40%
- Activity (Mus musculus): Active
- Activity (RS4-11 [16]): Active
- Activity (MV4-11 [17]): Active
- Activity (MV4-11 [18]): Active
- Activity [19]: Non-Toxic
- Activity (MV4-11 [20]): >60%
- Activity (RS4-11 [21]): Active
